Assay results as given in the EternaBench riboswitch data.

System: MS2 coat protein
Assay: apparent Kd, MS2 coat protein; higher = weaker binding; RNA-MaP array; FMN 200 µM where present
Outline: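 The apparent Kd is reported as the median of filtered per-cluster binding-curve fits. To get these curves, designs transcribed by stalled E. coli RNA polymerase on Illumina sequencing-chip clusters were titrated with SNAP-549-labelled MS2 coat protein from 0.7 or 1.5 nM, doubling to 3 µM. Titrations were run without and then with constant ligand in 100 mM Tris-HCl pH 7.5, 80 mM KCl, 4 mM MgCl2, BSA, DTT, yeast tRNA and Tween-20, and green signal was normalised to red-channel RNA signal and control-cluster median Fmax.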

[1] = designed as: ON switch for flavin mononucleotide, no ligand
[2] = ligand present: flavin mononucleotide, designed as: ON switch for flavin mononucleotide
[3] = designed as: OFF switch for flavin mononucleotide, no ligand
[4] = ligand present: flavin mononucleotide, designed as: OFF switch for flavin mononucleotide

Sequence | apparent Kd [1] [nM] | apparent Kd [2] [nM] | apparent Kd [3] [nM] | apparent Kd [4] [nM]
GCCAUCGCAUGAGGAUAUGCUCCGGUUUCCGGAGCAGAAGGCGUGUCAUAAGACAUGAGGAUCACCCAUGUAGUUAAGAUGGCA | 246 | 10.6 |  | 
GCCAUCGCAUGAGGAUAUGCUCGGGUUUCCCGAGCAGAAGGCAUGUCACAAGACAUGAGGAUCACCCAUGUAGUUAAGAUGGCA | 190 | 9.98 |  | 
GCCAUGCUGGUGACGGAUAACACAUGAGGAUCACCCAUGUACAGAAGGCGGAAUUAGCGUAGGACCGAGGAUAUGUACGUGAGG |  |  | 89.5 | 26.4
GCCAUGUUAGGAUAUGCCAUUAUACUGCUGGGUAUAGAUUGGUAGAAGGAACAUGAGGAUCACCCAUGUUCGGG |  |  | 83.9 | 178
GCCCUAAAGCGGGCCGACCAUACAUGAGGAUCACCCAUGUCGAGAAGGUGCUCACGGGUGGGUGGCAAGGAUAUCGGGUCGGAA | 65.6 | 32.6 |  | 
GCCCUCGCUGAGGAUAUUAUCUGGUUCGAUUGAUAAGAAGGCAGUACAUGAGGAUCACCCAUGUGGUUCGUCCG |  |  | 76.7 | 363
GCCCUUCGUGGAAGGGCAAAAGGACAGGAUAUCGCUUAAACAUGAGGAUCACCCAUGUCCGUUAACGAGAAGGGUCGAAUAAAU | 64.2 | 12 |  | 
GCCGAACAUGAGGAUCACCCAUGUCCGGGUAGUCAAGGAUAUGGGAAGGCAAUGCCGUGGCCAGAAGGUGGCUAUC | 99.3 | 21.3 |  | 
GCCGAAGGACCCUGACGGGUCGGCUAGGAUAUACAUGAGGAUCACCCAUGUGCGGUUAUUCACGAGUAGAAGGAGCCUCGGCAA |  |  | 101 | 80.9
GCCGAUUAAGUCAGGAUAUACCUAUGGAUACAUAGGUAGAAGGGACAUGAGGAUCACCCAUGUUCCUCUACGGC |  |  | 12.9 | 25.8
GCCGCUGUAGGAUAUGCCAGGGUGGCAGCUUGAUGUGUGGCACAUGAGGAUCACCCAUGUAGAAGGACAGAAAG |  |  | 18.7 | 50.8
GCCGGGUAGGCAGGAUAUCCUCGCGCAAACACAUGAGGAUCACCCAUGUACACAAAACGUGAUAUGGAGAAGGGCCAACCCACG | 24.1 | 5.8 |  | 
GCCUAAAGUGAGGAUAUCUAGCGCGUAAAGGCAGGAGAAGGUGCAACAUGAGGAUCACCCAUGUAGGCUGUCUA |  |  | 19.5 | 20
GCCUCACAUGAGGAUCACCCAUGUCAGGAUAUAGGAGGCAGUAGAUAUCCUACCGCCGCUAGAAGGGACUGGCA |  |  | 49.1 | 131
GCCUCACAUGAGGAUCACCCAUGUCAGGAUAUCUAAGGCGAAGUGCAAGCACCUCGUGAGAGAAGGGACGUCAA |  |  | 23.2 | 47.6
GCCUCACAUGAGGAUCACCCAUGUCAGGAUAUCUAAGGCGAGGUGCAGGCACUUCGUGAGAGAAGGGACGUCAA |  |  | 21.4 | 49.8
GCCUCAGAAUUAAUUGUGAGAGGCAGAAGGCUAUAUCUCGUGGUAAACAUGAGGAUCACCCAUGUAGAGGAUAUGCUAUUACAG |  |  | 8.25 | 9.99
GCCUCAGAAUUAAUUGUGAGAGGCAGAAGGCUAUAUCUCGUGUUAAACAUGAGGAUCACCCAUGUAGAGGAUAUGCUAUUACAG |  |  | 9.3 | 10.6
GCCUCAUAGUAGAAGGGACUUAGACAGUAAAGCAAAUAGAGGAAUUAACAUGAGGAUCACCCAUGUCAGGAUAUACUAAGAGGC |  |  | 11.3 | 12.1
GCCUCAUCCGUCAGGAUAUACAGCCGCUCCCUGUUGUAGAAGGGACAUGAGGAUCACCCAUGUACGUACCACCC |  |  | 53.6 | 117
GCCUUAUCGGUCAGGAUAUACACCCGUCACUUCUUGUAGAAGGGACAUGAGGAUCACCCAUGUACAUUACAUUG |  |  | 313 | 177
GCGAAUUUGUGAGGAUAUACAUAAUUUAUAACUGUAGAAGGCACAAACCUCAAGACAUGAGGAUCACCCAUGUGGAAUUUCGCU |  |  | 131 | 192
GCGAUAUUGUAAGGAUAUACUCUGUGAUGAAGAGUAGAAGGUACUUACAUGAGGAUCACCCAUGUUUAACGAGAUACUAAUCGC | 16.6 | 13.1 |  | 
GCGAUUUUGUAGAAGGUACGUGAUUAGACAAAGUAAGGAUAUACUGACAUGAGGAUCACCCAUGUAUUAAUAGUUAACAGUCGC | 25.4 | 14.9 |  | 
GCGAUUUUGUAGAAGGUACGUUAUAAGACAAUGUAAGGAUAUACUGACAUGAGGAUCACCCAUGUAUAAAUAGUUAACAGUCGC | 8.89 | 6.68 |  | 
GCGCAAGCAUGAGGAUAUUUAUUAAAUAAUAAUAAAGAAGGCAUGUCAAAUGACAUGAGGAUCACCCAUGUUGGCAAAAUGCGC | 45.9 | 9.77 |  | 
GCGCGAAGCUAGGAUAUGGGAGCCGAAAGGCUCCCAGAAGGAGCCACAUGAGGAUCACCCAUGUGGUGAUCCUG |  |  | 18.6 | 38.6
GCGCUGCGAGGAUAUACAUGAGGAUCACCCAUGUGUCGGCAGCCAUGCUAGUACAAAUGUAGAAGGCGCGUAAA |  |  | 16.8 | 17.8
